Screens from PubChem.
In the library only some 1.8% were active in any assay of this set; here they are far more common.
Lipid droplet = modulators of hepatic lipid droplet formation | AML12 mouse hepatocytes, oleate lipid droplets, BODIPY imaging | inhibition, % at 6.5 µM | actives 0.4% (n = 240,000);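 active means lipid droplet intensity inhibited by at least 50%, with more than 500 cells counted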
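Material – AML12 mouse liver cells · Also added – oleate loading, 100 µM · Compound dosing – 6.5 µM single-point dosing · Times – overnight treatment with compound plus oleate · Measured by – fluorescence imaging, 20x objective, two fields per well · Read-out – percent inhibition of filter-corrected integrated lipid droplet intensity per well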
hiPSC survival = enhancers of human iPSC single-cell survival; hiPSC single-cell survival, ATPlite luminescence; 100% = ROCK inhibitor wells, 0% = DMSO; survival enhancement, % at 20 µM; actives 0.044% (n = 360,000); AID 602274; in the data active means survival enhancement above about 18%;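 further: cells exposed to compounds for 16 hours before the ATP read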
Gli-Sufu antag = antagonists of Gli-Sufu signaling | Sufu-KO-LIGHT fibroblasts, Gli luciferase reporter luminescence | inhibition, % at 5 µM | actives 0.74% (n = 340,000);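 active means inhibition above about 55%, limit read from the data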
697 NFkB inh = lowers PMA/ionomycin-induced NF-kB signal in 697 B cells; inhibition, % at 4 µM; AID 435022; actives 0.33% (n = 330,000); 697 B-cell NF-kB luciferase reporter, 16 h; in the data active means inhibition above about 35%
TAG inh = inhibitors of triacylglycerol accumulation. H9c2 cells, Nile Red lipid (TAG) fluorescence; cells loaded with 200 µM oleic acid. inhibition, % at 12.5 µM. actives 0.66% (n = 230,000). AID 651582;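 active means pattern-corrected inhibition of lipid staining of at least 50% with the nuclear-stain viability signal not falling by more than 50%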
Jurkat NFkB inh = lowers PMA/ionomycin-induced NF-kB signal in Jurkat cells | AID 435003 | actives 0.53% (n = 330,000) | PMA/ionomycin-induced NF-kB luciferase reporter, luminescence | inhibition, % at 4 µM; in the data active means inhibition above about 50%
Gli antag conf = Gli-SUFU antagonism confirmation, single concentration. actives 40% (n = 2,500). Sufu-KO-LIGHT cells, Gli luciferase reporter, luminescence. shares compounds with Gli-Sufu antag. inhibition, % at 5 µM;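 active means mean inhibition at 5 µM reaching about 45%, limit read from the data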
Gli cytotox = counter-screen for Gli-SUFU antagonists: cytotoxicity; shares compounds with Gli-Sufu antag; Sufu-KO-LIGHT cells cytotoxicity, ATP luminescence; cytotoxicity, % at 5 µM; actives 32% (n = 2,500); AID 651994;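 active means mean cytotoxicity at 5 µM above about 25%, limit read from the data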;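 further: cells exposed to compound overnight for roughly 16 to 18 hours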
Wnt3a cs = Wnt3a reporter inhibition counter-screen | shares compounds with Gli-Sufu antag | Wnt-LIGHT cells, Wnt3a-driven luciferase reporter, luminescence | inhibition, % at 6.25 µM | actives 20% (n = 2,500);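 active means mean inhibition above about 25%, limit read from the data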
Numbers stand for hits; - = inactive; . = no result shown.

SMILES	Lipid droplet	hiPSC survival	Gli-Sufu antag	697 NFkB inh	TAG inh	Jurkat NFkB inh	Gli antag conf	Gli cytotox	Wnt3a cs
O=C(Nc1nc(-c2ccc(S(=O)(=O)N3CCCC3)cc2)cs1)c1cccs1	-	-	-	-	-	-	.	.	.
C[N+]1=C(/C=C/Nc2ccccc2Cl)C(C)(C)c2ccccc21	-	-	56	-	.	-	52	39	-
CC(=NNC(=S)N1CCCCC1)c1ccccn1	.	-	.	.	-	.	.	.	.
CN(CC(=O)Nc1c(Cl)cccc1Cl)C(=O)c1cc(S(=O)(=O)N(C)C)ccc1N1CCCC1	.	-	-	-	-	-	.	.	.
CCn1c(/C=C/N(C)c2ccccc2)[n+](CC)c2ccc(Cl)cc21	-	-	85	-	.	-	89	36	42
COCCNC(=O)CCn1nc(-c2ccc(Cl)cc2)c2ccccc2c1=O	-	-	-	-	.	-	-	-	-
O=C(O)c1cccc(-c2ccc(/C=N/Nc3ccc([N+](=O)[O-])cc3)o2)c1	-	-	-	-	-	-	.	.	.
O=S(=O)(NCc1cn2ccccc2n1)c1cc(F)ccc1F	-	-	62	-	-	-	-	-	-
COc1cc2[nH]c(C(=O)N3CCc4ccccc43)cc2c(OC)c1OC	.	-	-	-	.	-	.	.	.
CCN(CC)CCCn1c2c(c(SCC(=O)N3CCc4ccccc43)nc1=O)CCC2	.	-	-	-	-	-	.	.	.
CC(C)Nc1ccc(C(CC(N)=O)NC(=O)c2ccccc2)cc1[N+](=O)[O-] (stereo not drawn)	-	-	-	-	-	-	.	.	.
CCOC(=O)c1sc(=S)n(-c2ccccc2Cl)c1SC	.	-	-	-	.	-	-	-	-
COc1ccc(C(=O)O/N=C(\N)c2ccccc2)cc1	-	-	-	-	.	-	.	.	.
COc1cccc(CN2CC(C(=O)NCCOc3ccccc3F)CCC2=O)c1 (stereo not drawn)	-	-	59	-	.	-	-	-	-
O=c1[nH]c(Sc2ccc([N+](=O)[O-])cc2[N+](=O)[O-])nc2ccccc12	.	-	-	-	-	-	.	.	.
CCN(CC)c1ccc(N=Cc2ccc(N(CC)CC)cc2O)cc1	-	-	-	-	.	-	.	.	.
Cc1ccc(S(N)(=O)=O)cc1NC(=O)/C=C/c1ccc2c(c1)OCO2	-	-	-	-	-	-	.	.	.
COc1ccc(/C=C2\SC(=S)N(CCCC(=O)Nc3cc(C)on3)C2=O)cc1OC	-	-	-	-	.	-	.	.	.
Cn1c(=O)c2ccccc2n(Cc2ccccc2F)c1=O	.	-	-	-	.	-	.	.	.
O=C(CC1(CC(=O)N2CCOCC2)CCCC1)Nc1ccccc1	.	-	-	-	-	-	.	.	.
O=Cc1cn(CC(O)CN2CCCCC2)c2ccccc12 (stereo not drawn)	-	-	-	-	-	-	.	.	.
CCOC(=O)N1CCN(C(=O)CSc2ccc3nnc(-c4ccncc4)n3n2)CC1	-	-	59	-	-	-	-	33	-
CC(CCCC(C)(C)O)NC(=O)c1cc(COc2ccc3ncccc3c2)on1 (stereo not drawn)	-	-	-	-	-	-	56	-	31
CCOC(=O)c1c(NC(=O)C(=O)N/N=C/c2ccccc2O)sc2c1CCCCC2	-	-	69.9	-	.	-	75.3	-	-
CC1(C(=O)OCC(=O)NCCNC(=O)COC(=O)C2(C)CC2(Cl)Cl)CC1(Cl)Cl (stereo not drawn)	-	-	-	-	-	-	.	.	.
SMILES	Lipid droplet	hiPSC survival	Gli-Sufu antag	697 NFkB inh	TAG inh	Jurkat NFkB inh	Gli antag conf	Gli cytotox	Wnt3a cs
COc1cc(C(=O)NNC(=S)NC(=O)c2ccc(F)cc2)cc(OC)c1OC	-	-	57	-	-	-	-	-	-
O=C(Nc1ccc(NC(=O)c2cccc([N+](=O)[O-])c2)cc1)c1cccc([N+](=O)[O-])c1	-	-	-	-	-	-	.	.	.
Cc1cc(=O)[nH]c(N/N=C/c2ccc(OC(=O)c3ccco3)cc2)n1	-	-	-	-	-	-	.	.	.
O=C(Nc1ccc2c(c1)OCCO2)c1cc2sccc2n1Cc1ccc(F)cc1	.	-	-	-	-	-	.	.	.
CCOC(=O)[C@H]1[C@H]2COc3ccc(OC)cc3[C@@H]2N2C(=O)c3cc(OC)c(OC)cc3NC(=O)[C@@]12C	.	-	98.8	-	-	-	-	-	-
COc1ccc(-n2nnc3c(SCC(=O)NCc4ccco4)ncnc32)cc1	.	-	98	-	.	-	-	-	-
C=CCN=c1scc(-c2ccc(F)cc2)n1/N=C/c1ccccn1	-	-	-	-	-	-	.	.	.
CCN(C(=O)COC(=O)/C=C/c1c(C)nn(Cc2ccc(C)cc2)c1C)C1CCS(=O)(=O)C1 (stereo not drawn)	-	-	-	-	-	-	.	.	.
CCOC(=O)c1c(C)[nH]c(C)c1S(=O)(=O)NCCN1CCN(c2ccccc2F)CC1	-	-	67.0	-	.	-	-	-	-
COc1ccc(CN2C3CCC2CC(NC(=O)c2cc(OC)c(OC)c(OC)c2)C3)cc1 (stereo not drawn)	-	-	-	-	.	-	.	.	.
Cn1c(=O)c2ccccc2n(Cc2cccc(F)c2)c1=O	-	-	-	-	.	-	-	-	-
COc1cc(/C=C2/SC(=Nc3ccc(O)cc3)NC2=O)cc(OC)c1O	-	-	-	-	-	-	.	.	.
Cc1c(Cl)cccc1NC(=O)NN1CCN(C)CC1	-	-	95.1	-	-	-	-	-	-
CCOC(=O)c1[nH]ncc1CN1CCN(Cc2ccccc2)C(CCO)C1 (stereo not drawn)	-	-	-	-	-	-	.	.	.
O=C(c1ccc([N+](=O)[O-])cc1)N(Cc1ccc(Cl)cc1)N1C(=O)CCCC1=O	-	-	78.2	-	.	-	89.5	71.4	-
CCOc1ccc(N(C)C(=O)CCc2nnc3ccc(N4CCCCC4)nn23)cc1	-	-	59.4	-	.	-	-	-	-
COc1cc2ncc(S(=O)(=O)c3ccccc3)c(N3CCCC(C)C3)c2cc1OC (stereo not drawn)	-	-	-	-	-	-	.	.	.
O=C(CCc1nc2ccccc2c(=O)[nH]1)OCc1ccc(-c2ccccc2)cc1	-	-	96.5	-	.	-	-	-	-
COc1ccc(CC(=O)Nc2cccc(/C(C)=N/NC(=O)C3(C)CC3(Br)Br)c2)cc1 (stereo not drawn)	-	-	-	-	.	-	.	.	.
C[C@H]1CN([C@@H](C)CO)S(=O)(=O)c2ccc(-c3ccc(C#N)cc3)cc2O[C@H]1CN(C)C(=O)CN(C)C	.	-	.	.	.	.	.	.	.
CCCCCCCCCCOC(=O)C[N+](C)(C)C/C=C(/C)Cl	-	-	63	-	.	-	69	27	35
